Assay results pooled from the literature.
Compare with care: the assays were run in different laboratories.
Target: Serine/threonine-protein kinase Nek5 (NEK5, Homo sapiens, UniProt Q6P3R8)
Residues used in one study (Q6P3R8 1-708): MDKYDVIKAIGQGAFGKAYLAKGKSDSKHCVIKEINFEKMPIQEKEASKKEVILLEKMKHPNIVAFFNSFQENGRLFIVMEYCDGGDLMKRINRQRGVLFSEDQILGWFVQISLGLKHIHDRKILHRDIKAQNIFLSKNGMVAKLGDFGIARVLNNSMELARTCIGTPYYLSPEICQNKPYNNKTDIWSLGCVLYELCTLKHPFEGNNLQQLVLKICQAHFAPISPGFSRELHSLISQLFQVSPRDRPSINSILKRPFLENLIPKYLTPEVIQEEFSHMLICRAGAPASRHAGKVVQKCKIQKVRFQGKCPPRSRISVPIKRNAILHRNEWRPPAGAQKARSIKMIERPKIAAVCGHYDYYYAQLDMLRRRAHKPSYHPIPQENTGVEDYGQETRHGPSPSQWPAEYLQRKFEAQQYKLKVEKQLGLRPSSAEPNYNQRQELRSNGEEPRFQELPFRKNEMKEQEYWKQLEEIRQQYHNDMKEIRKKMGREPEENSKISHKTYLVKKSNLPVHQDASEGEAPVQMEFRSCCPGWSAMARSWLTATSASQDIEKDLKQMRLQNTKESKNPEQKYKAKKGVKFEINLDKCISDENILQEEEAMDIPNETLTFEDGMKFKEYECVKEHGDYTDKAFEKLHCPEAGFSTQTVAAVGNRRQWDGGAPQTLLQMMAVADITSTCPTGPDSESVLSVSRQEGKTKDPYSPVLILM

CN(C)c1ncc(F)c(-c2cnn3ncccc23)n1 — remaining binding (binding; 1 µM): 88%
Nc1ncc2c(n1)-c1c([nH]c3ccc(C#CC4CC4)cc13)CCCC2 — remaining binding (binding; competition with immobilised ligand; 1 µM): 100%
c1cnn2ncc(-c3ccnc(N4CCC45COC5)n3)c2c1 — remaining binding (binding; 1 µM): 97%
FC(F)(F)Oc1cccc(-c2cnc3ccc(-c4ccncc4)nn23)c1 — remaining binding (cell-free assay; competition with immobilised ligand; 5 µM): 74%
COc1cnc(Nc2cccc(S(N)(=O)=O)c2)nc1N1CCN(c2ccccc2)CC1 — remaining binding (binding; competition with immobilised ligand; 1 µM): 42%
c1ccc(N2CCN(Cc3nc4ccccc4[nH]3)CC2)nc1 — remaining binding (binding; competition with immobilised ligand; 1 µM): 100%
Cc1cnc(Nc2ccc(C(=O)N3CCC(N4CCCC4)CC3)cc2)nc1-c1cc2ccccc2s1 — remaining binding (binding; competition with immobilised ligand; 1 µM): 0.1%
CCOCCn1cc(C(=O)Nc2ccc(-n3nc(-c4cccnc4)cc3C(F)(F)F)cn2)ccc1=O — remaining binding (cell-free assay; competition with immobilised ligand; 1 µM): 100%
O=C(NCCCN1CCOCC1)c1ccc(Nc2ncc(Cl)c(-c3ccc(Cl)s3)n2)cc1 — remaining binding (binding; competition with immobilised ligand; 1 µM): 0%
CCN1CCN(Cc2ccc(C(=O)Nc3ccc(C)c(Oc4ccc5c(c4)CC(=O)N5)c3)cc2C(F)(F)F)CC1 — remaining binding (binding; competition with immobilised ligand; 1 µM): 100%
C[C@H](c1ccc(F)cc1)N(Cc1cccc(C(=O)O)c1)C(=O)c1cnc2ccccc2c1 — remaining binding (cell-free assay; competition with immobilised ligand; 1 µM): 100%
F[C@@H]1CCN(c2nccc(-c3cnn4ncccc34)n2)C1 — remaining binding (binding; 1 µM): 100%
Cn1nc(C(F)(F)F)cc1-c1cnc(N2CCc3cc(S(=O)(=O)Nc4c(F)cc(Cl)cc4F)cc(N4CCCC4=O)c32)nc1 — remaining binding (cell-free assay; competition with immobilised ligand; 1 µM): 86%
C[C@H]1CCN(c2nccc(-c3cnn4ncccc34)n2)C1 — remaining binding (binding; 1 µM): 90%
COc1ncc2cc3ccccc3nc2c1C#N — remaining binding (cell-free assay; competition with immobilised ligand; 5 µM): 88%
O=C(c1ccc(Nc2ncc(Cl)c(-c3ccc(Cl)s3)n2)cc1)N1CCC(N2CCCC2)CC1 — remaining binding (binding; competition with immobilised ligand; 1 µM): 0%
FC(F)(F)c1ccc2c(c1)nc(-c1cccnc1)n2C1CC1 — remaining binding (cell-free assay; competition with immobilised ligand; 1 µM): 100%
N[C@H]1CCN(c2nccc(-c3cnn4ncccc34)n2)C1 — remaining binding (binding; 1 µM): 87%
O=C(NCC1CCOCC1)c1n[nH]cc1NC(=O)c1c(F)cccc1F — remaining binding (binding; competition with immobilised ligand; 1 µM): 100%
CN(c1nccc(-c2cnn3ncccc23)n1)C1CC1 — remaining binding (binding; 1 µM): 100%
C[C@H](NC(=O)c1cnc2n1[C@](C)(Cc1ccc(C#N)cc1)C(=O)N2c1cc(Cl)c(F)c(Cl)c1)C(=O)NC1(c2ccccn2)CC1 — remaining binding (cell-free assay; competition with immobilised ligand; 1 µM): 100%
